How the values were obtained:
[1] = folding enthalpy; higher = less favourable; fluorescence melt of hairpins on a sequencing array, two-state fit; settings: sodium 0.088 M
How it was run: (§1)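 Bootstrapped two-state fits yielded melting temperature and folding enthalpy for library hairpins. Cy3 fluorescence, with annealed Cy3 and quencher oligos, was imaged on a sequenced MiSeq flow cell in 50 mM Na-HEPES pH 8.0, 25 mM NaCl in 2.5 °C steps up to 60 °C, and normalised to pre-quench Cy3 and to control constructs. Four replicates were combined by inverse variance, and fitted temperatures were raised by 9.35 °C to match UV melts.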

[2] = melting temperature; fluorescence melt of hairpins on a sequencing array, two-state fit, raised by 9.35 °C to match UV melts; settings: sodium 0.088 M
How it was run: as §1

Row | Sequence | folding enthalpy [1] [kcal/mol] | Tm [2] [°C]
1 | GCATTGCGAAAGCGGTGC (((..((....))..))) | -22.3 | 58.8
2 | GGCCATGGAAACGTGGTC (.(((.(....).))).) | -33.2 | 45.2
3 | GAGTCGGGAAACCGACCC (.(((((....))))).) | -10.8 | 42
4 | GTCGGCGAAAGCCCGAC ((((((....))).))) | -21.9 | 64.7
5 | GCATGTACGAAAGTATGC (((..(((....)))))) | -29.3 | 43.8
6 | GCATCGCGAAAGCTTTGC (((..((....))..))) | -18.6 | 41.2
7 | GCAGGCGGAAACGCCCAC (..((((....))))..) | -6.7 | 27.1
8 | GTAGACGGAAACGTCTGC (.(((((....))))).) | -24.6 | 55.1
9 | GGTGAATCGAAAGATACC (((..(((....)))))) | -16.8 | 29.8
10 | GGGACTCGAAAGAGACCC (((.(((....))).))) | -39.2 | 59.5
11 | GGAATACCGAAAGGTTCC (((..(((....)))))) | -16.1 | 36.4
12 | GATCATGTGAATGATC ((((((....)))))) | -39.3 | 54.6
13 | GGCGCTCGAAAGAGGCC (((.(((....)))))) | -40.1 | 57.5
14 | CGCTGGAAACAGCG (((((....))))) | -31.2 | 66.2
15 | GTGCTCGGAAACGGGTAC ((.(.((....)).).)) | -32.8 | 41.9
16 | GTACTTCGAAAGAATTAC (((.(((....))).))) | -18.6 | 32.2
17 | GCCCTACGAAAGTAGGC (((.(((....)))))) | -13 | 56.8
18 | GGACAAGGAAACTTGTTC (.(((((....))))).) | -25.9 | 43
19 | GGTTACGAAAGTACTACC ((((((....)))..))) | -23.2 | 28.4
20 | GACGGCGAAAGCCGGGTC ((((((....)))..))) | -11.3 | 68.2
21 | GCTGGCGAAAGCCTAGC ((((((....))).))) | -19.4 | 59.3
22 | GGGTCCGAAAGGAGTCCC ((((((....)))..))) | -19.6 | 46.5
23 | GCCCTGCGAAAGCAAGGC (((.(((....))).))) | -33.9 | 55.7

Row | Sequence | folding enthalpy [1] [kcal/mol] | Tm [2] [°C]
24 | GAGATAGGAAACTATCTC (((((((....))))))) | -35 | 53.1
25 | GATCTCATGGGAGATC ((((((....)))))) | -37 | 54
26 | GTACTGGGAAACCAGTGC (.(((((....))))).) | -22.6 | 50.2
27 | AACACGAAAGTGTT (((((....))))) | -18.9 | 56.8
28 | GTGGGGCCGAAAGGCCAC (((..(((....)))))) | -16.2 | 64.9
29 | GGCGGCGAAAGCCTGGCC ((((((....)))..))) | -19.9 | 61.8
30 | GCCACCGGAAACGGTAGC ((.((((....)))).)) | -21.2 | 48.1
31 | GAGCTAGGAAACTGGCTC ((((.((....)).)))) | -36.2 | 51.9
32 | GCGAAACGAAAGTTCCGC (((.(((....))).))) | -38.2 | 52.5
33 | GGGAAGGCGAAAGCCCCC (((..(((....)))))) | -14 | 48.1
34 | GGCAACGAAAGTTGCGCC ((((((....)))..))) | -7.94 | 59.2
35 | GCGCGACGAAAGTCTCGC (((.(((....))).))) | -34.3 | 60.6
36 | GATCCAATGCTGGATC ((((((....)))))) | -32.5 | 49.1
37 | CGAACGGAAACGTTTTCG ((((((....)))..))) | -16.3 | 30.4
38 | GATTCCCGAAAGGGTATC (((.(((....))).))) | -23.4 | 45.6
39 | GCAGAGGGAAACCTCCGC ((.((((....)))).)) | -26 | 44.7
40 | GGGTAGGGAAACTTGCCC (((.(.(....).).))) | -20.4 | 35.6
41 | GCTGCGCGAAAGCGAGC (((.(((....)))))) | -14.3 | 60.4
42 | GATACTGGAAACAGTATC (((((((....))))))) | -40.4 | 54.6
43 | GCGAAGTTTCGC ((((....)))) | -18.2 | 50.7
44 | GCCGAGACGAAAGTCGGC (((..(((....)))))) | -28.4 | 61.8
45 | GCCGTGGGAAACCACAGC ((.((((....)))).)) | -18.6 | 49.4
46 | GATGGGGGAAACCTCGTC ((.(.((....)).).)) | -20 | 33.2

Row | Sequence | folding enthalpy [1] [kcal/mol] | Tm [2] [°C]
47 | GGAATTGGAAACAGTTCC ((((.((....)).)))) | -27.3 | 42.9
48 | GTGCAAACGAAAGTTCAC (((..(((....)))))) | -7.78 | 33.2
49 | GAAAACGGAAACGTTCTC ((.((((....)))).)) | -12.7 | 30.4
50 | GGACTCGAAAGAGTTCC ((((((....))).))) | -21.2 | 50.3
51 | GTCCCGGGAAACTGGGAC (((((.(....).))))) | -37.2 | 60
52 | TTAGCGAAAGCTAA (((((....))))) | -16.2 | 51.2
53 | GATCGAAGTTCGATC ((((((...)))))) | -38.4 | 50.3
54 | GTTCTGGCGAAAGCCAAC (((..(((....)))))) | -7.18 | 19.8
55 | GTTTGGAAACAAAC (((((....))))) | -24.5 | 45.6
56 | GGAATAACGAAAGTTTCC (((..(((....)))))) | -14.8 | 32.5
57 | GTCTTGGGAAACTAAGAC (((((.(....).))))) | -34.9 | 42.8
58 | GGGTGCGAAAGCACTCCC ((((((....)))..))) | -10.4 | 53.5
59 | GTTAGACCGAAAGGTAAC (((..(((....)))))) | -11.2 | 30.2
60 | GACCTTACGAAAGTAGTC (((..(((....)))))) | -11 | 25.2
61 | GATCTCATCGGAGATC ((((((....)))))) | -36.1 | 52.8
62 | GCCCAGCGAAAGCGTGGC (((..((....))..))) | -23 | 62.4
63 | GTAGCCGAAAGGCGCTAC ((((((....)))..))) | -9.33 | 42.8
64 | GCTATAGGAAACTATGGC ((.((((....)))).)) | -28.6 | 41.7
65 | GGGTGCCGAAAGGCCCCC (((.(((....))).))) | -15.6 | 66.8
66 | GGGAGAGCGAAAGCTCCC (((..(((....)))))) | -15.8 | 53.7
67 | GCAGTGCGAAAGCGCAGC ((.(.((....)).).)) | -14.2 | 62.3
68 | GCCAGCCGAAAGGCCGGC (((.(((....))).))) | -27.4 | 68.4
69 | GCGAACGAAAGTTGGCGC ((((((....)))..))) | -32.8 | 53.9

Row | Sequence | folding enthalpy [1] [kcal/mol] | Tm [2] [°C]
70 | GGGTCTGGAAACGGACCC (((((.(....).))))) | -51.6 | 59.3
71 | GCCAAGCCGAAAGGCGGC (((..(((....)))))) | -16.1 | 64.2
72 | GATCGCGCTGGCGATC ((((((....)))))) | -32.5 | 68.9
73 | GATCTCATTAGAGATC ((((((....)))))) | -35 | 57.1
74 | GCTGGGCCGAAAGGCAGC (((..(((....)))))) | -13.3 | 48.5
75 | GCATGGGGAAACCCACAC (..((((....))))..) | -14.2 | 29
76 | GGTGGCGAAAGCCTCACC ((((((....)))..))) | -12.7 | 45.2
77 | GAGCCCGGAAACGAGCCC (.((.((....)).)).) | -14 | 29.1
78 | GATCATGGAAACACGATC ((((.((....)).)))) | -22.9 | 33.8
79 | GGCATCGAAAGATGCGCC ((((((....)))..))) | -8.72 | 57.3
80 | GCTGTTGCGAAAGCAAGC (((..(((....)))))) | -12.6 | 47.3
81 | GATCTGAAGGCAGATC ((((((....)))))) | -41.9 | 45.3
82 | GATCCTACTTAGGATC ((((((....)))))) | -37.3 | 53.2
83 | GCTCTCGAAAGAGCCAGC ((((((....)))..))) | -11.3 | 37.5
84 | GCGTCACCACGC ((((....)))) | -22.7 | 53
85 | GGTGTAGGAAACTACGTC (..((((....))))..) | -9.53 | 29.8
86 | GATCTATCGATAGATC ((((((....)))))) | -44.3 | 48
87 | GCTCGCCGAAAGGCAAGC (((.(((....))).))) | -29.1 | 54.7
88 | GCGTCGATACGC ((((....)))) | -19.2 | 52.2
89 | GTCAACGAAAGTTGTGAC ((((((....)))..))) | -10.8 | 33
90 | GTTAGTGGAAACACTGAC ((.((((....)))).)) | -24.2 | 44.7
91 | GCATTACGAAAGTAGTGC (((.(((....))).))) | -31.7 | 52.4
92 | GATTTTGGAAACAAAGTC ((.((((....)))).)) | -27.5 | 35.3
